Measured values taken from ChEMBL document CHEMBL4028848, “Discovery of N-{4-[5-(4-Fluorophenyl)-3-methyl-2-methylsulfanyl-3H-imidazol-4-yl]-pyridin-2-yl}-acetamide (CBS-3595), a Dual p38α MAPK/PDE-4 Inhibitor with Activity against TNFα-Related Diseases” (J Med Chem, 2017).
Activity calls are given as the source filed them. The calls are words filed in the database; no cut-off is given here.

Key:
[1] = target: Voltage-gated inwardly rectifying potassium channel KCNH2 (Homo sapiens, UniProt Q12809); test: Inhibition of human ERG expressed in HEK293 cells by patch clamp method; assay type: cell-based
Chain of Voltage-gated inwardly rectifying potassium channel KCNH2 (Q12809 whole entry): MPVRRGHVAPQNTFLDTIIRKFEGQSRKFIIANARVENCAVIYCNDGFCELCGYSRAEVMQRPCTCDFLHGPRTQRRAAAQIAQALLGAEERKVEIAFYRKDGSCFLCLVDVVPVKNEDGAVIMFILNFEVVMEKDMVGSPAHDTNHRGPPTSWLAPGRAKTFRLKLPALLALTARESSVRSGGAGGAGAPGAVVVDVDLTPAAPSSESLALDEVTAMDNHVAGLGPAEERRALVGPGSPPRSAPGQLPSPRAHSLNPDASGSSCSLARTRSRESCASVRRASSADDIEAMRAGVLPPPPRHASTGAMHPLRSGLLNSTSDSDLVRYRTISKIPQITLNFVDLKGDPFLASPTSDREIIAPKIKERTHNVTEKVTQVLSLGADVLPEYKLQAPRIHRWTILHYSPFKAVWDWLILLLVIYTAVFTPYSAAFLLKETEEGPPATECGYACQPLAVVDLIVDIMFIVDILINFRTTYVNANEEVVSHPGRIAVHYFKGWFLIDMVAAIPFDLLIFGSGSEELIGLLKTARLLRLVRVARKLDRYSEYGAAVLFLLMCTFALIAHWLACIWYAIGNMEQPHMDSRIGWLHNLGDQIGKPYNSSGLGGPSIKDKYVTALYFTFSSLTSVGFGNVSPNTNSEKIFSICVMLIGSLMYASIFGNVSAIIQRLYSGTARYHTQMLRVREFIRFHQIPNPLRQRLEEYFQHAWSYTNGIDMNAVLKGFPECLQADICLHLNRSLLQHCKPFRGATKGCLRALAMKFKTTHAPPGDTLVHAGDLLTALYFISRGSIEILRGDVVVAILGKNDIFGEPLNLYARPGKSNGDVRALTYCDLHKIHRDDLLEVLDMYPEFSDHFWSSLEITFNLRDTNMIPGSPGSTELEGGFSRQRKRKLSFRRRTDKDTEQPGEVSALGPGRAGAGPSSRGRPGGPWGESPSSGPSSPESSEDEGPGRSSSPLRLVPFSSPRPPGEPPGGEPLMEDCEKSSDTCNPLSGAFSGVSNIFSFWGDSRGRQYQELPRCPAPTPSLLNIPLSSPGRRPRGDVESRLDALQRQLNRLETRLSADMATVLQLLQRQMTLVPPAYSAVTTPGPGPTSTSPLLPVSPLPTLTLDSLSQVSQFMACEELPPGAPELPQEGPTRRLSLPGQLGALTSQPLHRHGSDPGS

[2] = target: Dual specificity mitogen-activated protein kinase kinase 6 (Homo sapiens) (UniProt P52564); test: Inhibition of MKK6 (unknown origin) assessed as decrease in p38alpha MAPK phosphorylation at 10 uM relative to control
Chain of Dual specificity mitogen-activated protein kinase kinase 6 (Homo sapiens) (P52564 whole entry): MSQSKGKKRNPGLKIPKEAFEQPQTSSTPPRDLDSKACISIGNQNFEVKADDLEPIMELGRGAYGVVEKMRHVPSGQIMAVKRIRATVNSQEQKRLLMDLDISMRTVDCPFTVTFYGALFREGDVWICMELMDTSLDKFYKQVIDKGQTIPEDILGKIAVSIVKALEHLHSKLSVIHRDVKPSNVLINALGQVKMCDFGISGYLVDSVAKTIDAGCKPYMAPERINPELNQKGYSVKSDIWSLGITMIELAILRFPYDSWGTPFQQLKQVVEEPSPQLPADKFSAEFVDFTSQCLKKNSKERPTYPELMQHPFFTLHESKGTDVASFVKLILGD

[3] = target: Dual specificity mitogen-activated protein kinase kinase 7 (Homo sapiens) (UniProt O14733); test: Inhibition of MKK7beta (unknown origin) at 10 uM relative to control
Chain of Dual specificity mitogen-activated protein kinase kinase 7 (Homo sapiens) (O14733 whole entry): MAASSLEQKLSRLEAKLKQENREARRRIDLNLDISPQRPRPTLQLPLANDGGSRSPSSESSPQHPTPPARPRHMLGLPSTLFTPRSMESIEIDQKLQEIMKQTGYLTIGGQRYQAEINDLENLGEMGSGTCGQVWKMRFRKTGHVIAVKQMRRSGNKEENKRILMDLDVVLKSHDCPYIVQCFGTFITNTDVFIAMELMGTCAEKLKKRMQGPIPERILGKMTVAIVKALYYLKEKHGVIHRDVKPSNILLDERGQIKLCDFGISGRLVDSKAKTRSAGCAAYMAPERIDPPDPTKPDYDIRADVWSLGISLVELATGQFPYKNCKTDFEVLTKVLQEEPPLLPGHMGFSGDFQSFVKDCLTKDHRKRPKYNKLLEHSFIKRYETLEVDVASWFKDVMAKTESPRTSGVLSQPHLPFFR

[4] = target: Receptor-interacting serine/threonine-protein kinase 2 (Homo sapiens) (UniProt O43353); test: Inhibition of RIPK2 (unknown origin) at 10 uM relative to control
Chain of Receptor-interacting serine/threonine-protein kinase 2 (Homo sapiens) (O43353 whole entry): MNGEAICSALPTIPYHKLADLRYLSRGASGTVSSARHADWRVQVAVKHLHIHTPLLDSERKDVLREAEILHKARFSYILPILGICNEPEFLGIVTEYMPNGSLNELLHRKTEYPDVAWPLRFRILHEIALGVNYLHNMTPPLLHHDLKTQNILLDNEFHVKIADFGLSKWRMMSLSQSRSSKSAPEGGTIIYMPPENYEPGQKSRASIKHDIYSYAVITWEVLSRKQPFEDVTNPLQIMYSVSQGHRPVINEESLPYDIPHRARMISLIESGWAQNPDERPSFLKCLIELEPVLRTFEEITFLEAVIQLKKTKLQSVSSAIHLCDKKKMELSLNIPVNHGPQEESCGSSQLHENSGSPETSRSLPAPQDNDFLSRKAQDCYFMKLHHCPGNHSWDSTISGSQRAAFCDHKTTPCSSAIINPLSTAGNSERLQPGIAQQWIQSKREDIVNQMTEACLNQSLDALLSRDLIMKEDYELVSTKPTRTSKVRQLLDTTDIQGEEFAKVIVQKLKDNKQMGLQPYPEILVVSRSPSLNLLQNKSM

[5] = target: CDK3/Cyclin E (Homo sapiens) (UniProt P24864+Q00526); test: Inhibition of CDK3/cyclinE (unknown origin) at 10 uM relative to control; assay type: protein-complex assay
Chain of CDK3/Cyclin E (Homo sapiens) (P24864 whole entry, looked up): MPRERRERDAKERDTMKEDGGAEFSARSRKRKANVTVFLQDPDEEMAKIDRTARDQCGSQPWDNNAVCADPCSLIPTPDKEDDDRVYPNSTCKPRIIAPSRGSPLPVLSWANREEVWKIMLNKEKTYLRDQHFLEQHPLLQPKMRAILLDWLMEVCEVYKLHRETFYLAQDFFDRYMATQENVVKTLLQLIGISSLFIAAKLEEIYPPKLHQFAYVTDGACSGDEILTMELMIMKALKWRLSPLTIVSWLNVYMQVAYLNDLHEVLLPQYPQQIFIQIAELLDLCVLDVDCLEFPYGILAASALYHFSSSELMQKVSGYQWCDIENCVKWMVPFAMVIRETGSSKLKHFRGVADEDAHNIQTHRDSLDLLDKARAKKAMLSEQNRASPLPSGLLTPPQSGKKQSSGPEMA
Chain of CDK3/Cyclin E (Homo sapiens) (Q00526 whole entry, looked up): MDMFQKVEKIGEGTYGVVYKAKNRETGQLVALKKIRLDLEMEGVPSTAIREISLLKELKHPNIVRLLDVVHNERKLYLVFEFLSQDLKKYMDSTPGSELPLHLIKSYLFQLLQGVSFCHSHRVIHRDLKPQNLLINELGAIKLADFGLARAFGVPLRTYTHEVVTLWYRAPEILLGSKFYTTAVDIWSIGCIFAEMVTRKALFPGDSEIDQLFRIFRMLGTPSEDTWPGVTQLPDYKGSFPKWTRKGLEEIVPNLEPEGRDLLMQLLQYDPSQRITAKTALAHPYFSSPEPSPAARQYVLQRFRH

Liver = test: Drug metabolism in human liver microsomes assessed as N-(4-(4-(4-fluorophenyl)-1-methyl-2-(methylsulfinyl)-1H-imidazol-5-yl)pyridin-2-yl)acetamide formation at 10 to 100 uM; assay type: ADME, microsome
Method in brief: (§1)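 Test compound incubated at 10, 30 and 100 μM with liver microsomes from rat, Cynomolgus monkey or human, and metabolites monitored.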

[6] = Drug metabolism in cynomolgus monkey liver microsomes assessed as N-(4-(4-(4-fluorophenyl)-1-methyl-2-(methylsulfinyl)-1H-imidazol-5-yl)pyridin-2-yl)acetamide formation at 10 to 100 uM; assay type: ADME, Macaca fascicularis, microsome; method in brief: as §1
Rattus norvegicus [7] = test: In vivo inhibition of P38 MAPKalpha in Lewis rat assessed as decrease in LPS-stimulated TNFalpha level in serum at 10 mg/kg, po pretreated for 1 hrs followed by LPS addition measured after 1.5 hrs post dose; assay type: functional, organism-based
Method in brief: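 Lewis rats, n = 8/group: females dosed orally at 10 mg/kg at −1, −3 or −5 h relative to LPS challenge, plus one male group dosed at −1 h. Male and female vehicle controls were given at −1 h. Serum TNFα was measured after LPS and compared with vehicle.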

Mus musculus = test: In vivo inhibition of P38 MAPKalpha in BALB/c mouse assessed as decrease in LPS/GalN-stimulated TNFalpha level in plasma at 3 mg/kg, po administered via gavage pretreated for 1 hr followed by LPS/GalN addition measured after 1.5 hrs relative to control; assay type: functional
Method in brief: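 Male BALB/c mice, n = 6/group, given 3, 10 or 30 mg/kg orally by gavage 1 h before i.p. D-GalN (500 mg/kg) plus LPS (1.5 μg/kg). Blood was taken by cardiac puncture and plasma TNFα measured against a vehicle-only control.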

Rattus norvegicus [8] = test: Antiarthritic activity in Lewis rat assessed as collagen oligomeric matrix protein level in serum at 50 mg/kg, po qd administered for 10 days (Rbv = 0.17 +/- 0.02 U/l); assay type: functional
Method in brief: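 Collagen-induced arthritis in male Lewis rats (5–6 per group). Groups received vehicle, dexamethasone 1 mg/kg, test item 50 mg/kg once daily, or 25 mg/kg twice daily for 10 days. Body weight, arthritic score and paw volume were monitored, and serum COMP was measured at the end.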

[9] = AUC (0 to infinity) in mongrel dog at 30 mg/kg, po by LC-MS/MS analysis; assay type: ADME, organism-based, Canis lupus familiaris; design: dose 30 mg/kg, time infinity, route oral; conditions: in vivo
Method in brief: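 Two mongrel dogs received a single oral dose of 30 mg/kg. Blood was sampled from 0.25 to 24 h and plasma parent concentrations were determined.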

[10] = Tmax in male Sprague-Dawley rat at 30 mg/kg, po by LC-MS/MS analysis; assay type: ADME, organism-based; conditions: in vivo
[11] = AUC (0 to t) in cynomolgus monkey at 20 mg/kg, po measured on day 1 and 27 post dose by LC-MS/MS analysis; assay type: ADME, organism-based, Macaca fascicularis; conditions: in vivo
Method in brief: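 Within a 4-week oral toxicity study, Cynomolgus monkeys received 6, 12 or 20 mg/kg daily. Blood was sampled from 0.5 to 24 h post dose on days 1 and 27. Tmax, Cmax, T1/2 and AUC0–24 came from individual profiles of parent and metabolite.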

Rattus norvegicus [12] = test: Toxicity in rat assessed as effect on respiratory rate by measuring increase in peak expiratory flow 300 mg/kg, po administered as single dose; assay type: organism-based; conditions: in vivo
Rattus norvegicus [13] = test: Toxicity in rat assessed as excessive defecation at 30 to 300 mg/kg, po administered as single dose; assay type: organism-based; conditions: in vivo
Rattus norvegicus [14] = test: Toxicity in Sprague-Dawley rat assessed as increase in abdomen size at 150 mg/kg, po administered via gavage for daily 28 days followed by 2 weeks off without dosing; assay type: organism-based; conditions: in vivo
Rattus norvegicus [15] = test: Toxicity in Sprague-Dawley rat assessed as increase in histopathological changes at 150 mg/kg, po administered via gavage for daily 28 days followed by 2 weeks off without dosing; assay type: organism-based; conditions: in vivo
Cynomolgus monkey = test: Toxicity in cynomolgus monkey assessed as death at 6 to 20 mg/kg followed by after 1 week high dose treatment of 25 mg/kg at 1 week post first dose for 28 days followed by 2 weeks off without dosing; assay type: organism-based, Macaca fascicularis; conditions: in vivo
Method in brief: (§2)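 Cynomolgus monkeys, 32 in total, 3–5 per group. Dosed for 28 days with vehicle or 6, 12 or 20 mg/kg; the high dose was raised to 25 mg/kg/day after 1 week. Two males and two females from the control and high-dose groups were followed through a further 2-week treatment-free period. Deaths and clinical signs recorded.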

[16] = Toxicity in cynomolgus monkey for 28 days; design: species or system Macaca fascicularis; conditions: in vivo; method in brief: as §2
Bone marrow cell = test: Clastogenicity in mouse bone marrow cells by microneucleus test; assay type: toxicity, cell-based
Method in brief: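 In vivo micronucleus test in mouse bone marrow.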

[17] = Drug excretion in human urine at 10 to 50 mg, po administered as single dose up to 36 hrs; assay type: ADME, organism-based; conditions: read-out: Drug excretion
Method in brief: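 Healthy subjects, single oral dose. Urine collected at 0–6, 6–12, 12–24 and 24–36 h post dose and analysed for parent and metabolite. Excreted amount expressed relative to administered dose.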

Homo sapiens [18] = test: Toxicity in human assessed as change in body weight at 50 mg, po administered as single dose; assay type: organism-based; conditions: in vivo
Homo sapiens [19] = test: In vivo inhibition of p38 MAPKalpha in human whole blood assessed as decrease in LPS-stimulated TNFalpha level at 10 to 30 mg treated for 36 hrs followed by LPS stimulation; assay type: functional, organism-based
Method in brief: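 Ex vivo read-out in healthy volunteers after a single oral dose (10, 20 or 30 mg; placebo-controlled, single-blind, randomized). Blood drawn pre-dose and at 1, 2, 4, 9, 24 and 36 h post-dose was stimulated with LPS. TNFα release is expressed relative to the LPS-stimulated pre-dose sample of the same subject.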

Homo sapiens [20] = test: Cmax in human assessed as 4-(4-(4-fluorophenyl)-1-methyl-2-(methylsulfinyl)-1H-imidazol-5-yl)pyridin-2-amine formation at 20 mg, po administered as single dose; assay type: ADME, organism-based; design: dose 20 mg, route oral; conditions: in vivo
Method in brief: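 Oral single-dose PK; plasma concentrations of parent and metabolite measured. Dogs: blood sampled 0.25 to 24 h after dosing. Humans: healthy subjects, placebo-controlled single-blind randomized consecutive dosing, plasma sampled predose and 0.25–36 h post dose. 10 mg also given fasting and fed in crossover. Parameters derived from individual concentration–time profiles.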

[21] = target: Mitogen-activated protein kinase 8 (Homo sapiens) (UniProt P45983); test: Inhibition of JNK1alpha1 (unknown origin) at 10 uM
Chain of Mitogen-activated protein kinase 8 (Homo sapiens) (P45983 whole entry): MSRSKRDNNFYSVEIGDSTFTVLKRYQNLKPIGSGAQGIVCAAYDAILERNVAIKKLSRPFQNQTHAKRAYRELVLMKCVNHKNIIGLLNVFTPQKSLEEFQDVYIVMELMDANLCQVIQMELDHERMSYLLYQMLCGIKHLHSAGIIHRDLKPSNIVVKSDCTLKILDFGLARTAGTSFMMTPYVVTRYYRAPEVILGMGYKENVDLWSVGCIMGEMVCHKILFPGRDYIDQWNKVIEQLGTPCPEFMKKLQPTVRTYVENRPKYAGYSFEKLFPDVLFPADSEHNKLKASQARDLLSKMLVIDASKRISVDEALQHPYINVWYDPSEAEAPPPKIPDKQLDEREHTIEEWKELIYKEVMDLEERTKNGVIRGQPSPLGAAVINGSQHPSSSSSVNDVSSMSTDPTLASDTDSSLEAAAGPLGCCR

[22] = target: Tyrosine-protein kinase Lck (Homo sapiens) (UniProt P06239); test: Inhibition of Lck (unknown origin) at 10 uM
Chain of Tyrosine-protein kinase Lck (Homo sapiens) (P06239 2-509 limits assumed): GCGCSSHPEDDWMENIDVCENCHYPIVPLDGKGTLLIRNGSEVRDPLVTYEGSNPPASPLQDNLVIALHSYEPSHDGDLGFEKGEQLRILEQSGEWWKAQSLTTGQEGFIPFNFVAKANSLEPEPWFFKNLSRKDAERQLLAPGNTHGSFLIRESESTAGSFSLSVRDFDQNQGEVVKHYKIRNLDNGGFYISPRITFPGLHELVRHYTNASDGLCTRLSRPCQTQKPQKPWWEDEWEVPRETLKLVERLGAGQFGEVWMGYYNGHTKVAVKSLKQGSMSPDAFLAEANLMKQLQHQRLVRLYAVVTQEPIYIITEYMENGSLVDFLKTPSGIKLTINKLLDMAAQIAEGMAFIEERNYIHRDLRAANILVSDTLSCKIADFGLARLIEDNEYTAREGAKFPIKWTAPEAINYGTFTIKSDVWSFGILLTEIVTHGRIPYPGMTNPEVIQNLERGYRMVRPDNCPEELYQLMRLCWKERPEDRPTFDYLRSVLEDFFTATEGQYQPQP

Compound `CC(=O)Nc1cc(-c2c(-c3ccc(F)cc3)nc([S+](C)[O-])n2C)ccn1` (configuration not stated) has an IC50 [1] of 213 µM, an inhibition [2] of 62% and an inhibition [3] of 101%. For the same compound, the inhibition [4] was 33%, the inhibition [5] was 55% and the Drug metabolism (Liver) was “Metabolite_Detected”. For the same compound, the Drug metabolism [6] was “Metabolite_Detected”, the inhibition (Rattus norvegicus [7]) was “Active” and the inhibition in vivo at 3 mg/kg (Mus musculus) was 82%. It also gave an Activity (Rattus norvegicus [8]) of 0.08 U/L, an AUC(0-inf) [9] of 96.8 µM·h and a Tmax [10] of 30 min. For the same compound, the AUC(0-t) [11] was 79.6 µM·h, the Activity (Rattus norvegicus [12]) was “Toxic” and the Activity (Rattus norvegicus [13]) was “Toxic”. For the same compound, the Activity (Rattus norvegicus [14]) was “Toxic”, the Activity (Rattus norvegicus [15]) was “Toxic” and the Activity (Cynomolgus monkey) was “Non-Toxic”. The MTD at 672 h [16] was 20 mg/kg, the NOAEL at 672 h [16] was over 25 mg/kg and the Activity (Bone marrow cell) was “Non-Toxic”. For the same compound, the dose excreted at 36 h [17] was 6%, the Activity (Homo sapiens [18]) was “Non-Toxic” and the inhibition (Homo sapiens [19]) was “Active”. The Cmax (Homo sapiens [20]) was 309 nM.
For `Cn1c([S+](C)[O-])nc(-c2ccc(F)cc2)c1-c1ccnc(N)c1` (configuration not stated), the inhibition [21] was “inactive” and the inhibition [22] was “inactive”.
